From ChEMBL document CHEMBL4308895, “A thiol-inducible and quick-response DNA cross-linking agent” (Bioorg Med Chem Lett, 2019) come the findings set out here.

One data set deals with DNA. Kind of data set: Induction of Escherichia coli pBR322 DNA cross-linking at 1 mM after 12 hrs in presence of GSH by agarose gel electrophoresis relative to control. Type of data set: nucleic-acid assay. Put shortly: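 Linearized pBR322 plasmid DNA in phosphate buffer pH 7.3 with 1 mM agent plus 2 mM GSH. Cross-linking resolved by denaturing alkaline agarose gel electrophoresis, untreated plasmid as control lane. Yield given as percent cross-linked DNA.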

A short description of data set [1]: Stability of the compound under electrospray ionisation mass spectra condition. Type of data set: physicochemical.
The nature of data set [2]: Drug metabolism in pH 7.3 phosphate buffer saline assessed as 1,4-Dihydroxy-2, 5-di-(trimethylammonium iodide-methyl)phenyl formation measured after 0.5 to 6 hrs by 1H-NMR analysis.
Data set [3] can be described thus: Drug metabolism in pH 7.3 phosphate buffer saline assessed as 1,1'-(2-(2,4-dinitrophenylsulfonyloxy)-5-hydroxy-1,4-phenylene)bis(N,N,N-trimethylmethanaminium)iodide formation measured after 5 mins by 1H-NMR analysis.
A short description of data set [4]: L-proline reactivity in DMSO-d6/D2O mixture assessed as 1,4-Dihydroxy-2, 5-di-(trimethylammonium iodide-methyl)phenyl formation at 5 mM by 1H-NMR analysis.
A short description of data set [5]: Glycine reactivity in DMSO-d6/D2O mixture assessed as 1,4-Dihydroxy-2, 5-di-(trimethylammonium iodide-methyl)phenyl formation at 5 mM by 1H-NMR analysis.
Data set [6] can be described thus: L-cysteine reactivity in pH 7.3 phosphate buffer assessed as color change from red to orange at 5 mM measured after 1 min. The class given is physicochemical. The conditions noted are these: pH 7.3, 1 min, 5000 µM. The method in brief: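 Agent at 5, 2.5 or 1 mM in phosphate buffer pH 7.3, mixed with L-Cys at twice the agent concentration (10, 5, 2 mM). Color change scored visually against agent-alone samples.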

Data set [7] is described as follows: Beta-alanine reactivity in DMSO-d6/D2O mixture assessed as 1,4-Dihydroxy-2, 5-di-(trimethylammonium iodide-methyl)phenyl formation at 5 mM by 1H-NMR analysis.
The nature of data set [8]: Drug metabolism in pH 7.3 phosphate buffer saline assessed as 2, 4-dinitrobenzene sulfonic acid formation measured immediately by 1H-NMR analysis.
Data set [9] in a line: L-arginine reactivity in DMSO-d6/D2O mixture assessed as 1,4-Dihydroxy-2, 5-di-(trimethylammonium iodide-methyl)phenyl formation at 5 mM by 1H-NMR analysis.
Data set [10] can be described thus: L-valine reactivity in DMSO-d6/D2O mixture assessed as 1,4-Dihydroxy-2, 5-di-(trimethylammonium iodide-methyl)phenyl formation at 5 mM by 1H-NMR analysis.
A short description of data set [11]: Stability in pH 7.3 phosphate buffer saline measured within 1.5 hrs by 1H-NMR analysis. The conditions noted are these: pH 7.3, 1.5 h. The class given is physicochemical.

For `Cc1cc(C[N+](C)(C)C)c(O)c(C[N+](C)(C)C)c1.[I-].[I-]`, the Activity in the data set on DNA amounted to 0%. The Stability entry in data set [1] was “Unstable”.
The like results for `C[N+](C)(C)Cc1cc(O)c(C[N+](C)(C)C)cc1O.[I-].[I-]` were, in that order, 43% and “Unstable”.
Take `C[N+](C)(C)Cc1cc(OS(=O)(=O)c2ccc([N+](=O)[O-])cc2[N+](=O)[O-])c(C[N+](C)(C)C)cc1O`: the Drug metabolism entry in [2] was “Metabolite not detected”.
`C[N+](C)(C)Cc1cc(OS(=O)(=O)c2ccc([N+](=O)[O-])cc2[N+](=O)[O-])c(C[N+](C)(C)C)cc1OS(=O)(=O)c1ccc([N+](=O)[O-])cc1[N+](=O)[O-].[I-].[I-]`: the Drug metabolism result is recorded as “Metabolite detected” in [3]; “Metabolite not detected” in [4]; “Metabolite not detected” in [5]; “Metabolite_Detected” in [6]; “Metabolite not detected” in data set [7]; “Metabolite detected” in data set [8]. In addition, the Drug metabolism entry in [9] and in data set [10] was “Metabolite not detected” in each case. Also, the Activity in the data set with DNA was determined as 34%.
For `C[N+](C)(C)Cc1cc(-c2ccc(OS(=O)(=O)c3ccc([N+](=O)[O-])cc3[N+](=O)[O-])c(C[N+](C)(C)C)c2)ccc1OS(=O)(=O)c1ccc([N+](=O)[O-])cc1[N+](=O)[O-].[I-].[I-]`, in data set [11], the Stability entry is “Stable”. Further, the Activity with DNA was determined as 0%. In addition, the Drug metabolism entry in data set [6] is recorded as “Metabolite_Detected”.
Turning to `C[N+](C)(C)Cc1cc(-c2ccc(O)c(C[N+](C)(C)C)c2)ccc1O.[I-].[I-]`, the Activity in the data set on DNA is 0%. Also, the Stability entry in data set [1] was “Unstable”.
For `Cc1cc(C[N+](C)(C)C)c(OS(=O)(=O)c2ccc([N+](=O)[O-])cc2[N+](=O)[O-])c(C[N+](C)(C)C)c1.[I-].[I-]`, the Activity in the data set on DNA was determined as 0%. For the same compound, the Drug metabolism result in [6] is “Metabolite_Detected”.
